Compound activity as filed in PubChem BioAssay.
EBNA-1 inhibitor: blocks EBNA-1 binding to DNA | EBNA-1 DNA binding, fluorescence polarization | inhibition, % at 14.8 µM | 0.34% of 300,000 active; in the data active means inhibition above about 28%
ZTA counter: blocks Epstein-Barr virus ZTA, an EBNA-1 counter-screen; P03206; ZTA-DNA binding, fluorescence polarization; inhibition, % at 11 µM; 0.15% of 320,000 active; in the data active means inhibition above about 33%
Target sequence (P03206 whole entry, looked up): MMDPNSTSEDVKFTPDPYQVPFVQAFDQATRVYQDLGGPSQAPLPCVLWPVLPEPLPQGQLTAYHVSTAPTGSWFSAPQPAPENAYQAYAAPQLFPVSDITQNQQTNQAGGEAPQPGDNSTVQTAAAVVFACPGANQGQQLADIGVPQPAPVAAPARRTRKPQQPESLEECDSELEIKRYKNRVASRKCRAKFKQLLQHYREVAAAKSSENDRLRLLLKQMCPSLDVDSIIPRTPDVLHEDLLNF
FGF22 binding: shifts melting point of recombinant human FGF22. Q9HCT0. recombinant FGF22 thermal shift, SYPRO orange fluorescence; percent of sucrose octasulfate shift, DMSO zero. AID 651658. activity (Tm shift, normalised), % at 9.99 µM. 1.5% of 340,000 active;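 active means mean Tm shift, scaled 0 neutral to 100 positive control, at about 1.3% or above, every replicate too, limit read from the data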
Target sequence (Q9HCT0 whole entry, looked up): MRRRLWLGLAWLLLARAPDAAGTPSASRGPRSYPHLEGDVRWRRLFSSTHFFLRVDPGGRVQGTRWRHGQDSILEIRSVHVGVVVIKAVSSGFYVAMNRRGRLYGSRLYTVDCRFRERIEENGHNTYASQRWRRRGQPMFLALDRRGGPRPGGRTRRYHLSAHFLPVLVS
NS3 helicase inh: blocks Hepatitis C virus NS3 helicase unwinding; NS3 helicase DNA unwinding, Cy5 molecular beacon fluorescence; inhibition, % at 10.9 µM; 0.56% of 290,000 active; AID 1800;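 active means inhibition above the mean of all tested compounds plus 3 SD, set per campaign, cut at about 35% in these data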;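 further: 0% = DMSO wells and 100% = thioflavine S control wells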
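System: HCV NS3 helicase fragment; control set: DMSO and thioflavine S; technique: Cy5 fluorescence at 0 and 60 min, beacon hairpin quenching; reagent: beacon DNA duplex substrate plus ATP; replicates: singlicate; schedule: 1 h reaction at 25 °C, ATP-initiated; medium: MOPS buffer pH 6.5 with MgCl2, DTT, Tween20, BSA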
NR3A LBD binder: modulates the human NR3A ligand-binding domain | NR3A LBD differential scanning fluorimetry, Tm shift; 0% = protein alone, 100% = glycine-bound protein | Tm shift relative to glycine control, % at 25 µM | 2.5% of 340,000 active;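 active means melting temperature shift of at least 10% of the positive control shift, at one fixed dose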
FID counter: counter-screen for HCV NS3 helicase inhibitors: DNA intercalator displacement. DNA fluorescent intercalator displacement, fluorescence. inhibition, % at 7.9 µM. 0.17% of 290,000 active; in the data active means inhibition above about 37%;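 further: 0% = vehicle and 100% = reference compound; higher means more ethidium bromide displaced from hairpin DNA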
* marks the source's active call; other numbers are inactive results; . = no result given. A selection: hits, their analogues and other compounds. The true share with any hit is near 3.6%.

SMILES	EBNA-1 inhibitor	ZTA counter	FGF22 binding	NS3 helicase inh	NR3A LBD binder	FID counter
O=C(C[C@H]1CC[C@H](NC(=O)C2CCC2)[C@H](CO)O1)NCc1ccccc1Cl	.	.	0	.	.	.
CO[C@@H](CN(C)C(=O)c1cnccn1)[C@@H](C)CN([C@H](C)CO)S(=O)(=O)c1ccc(C)cc1	.	.	0	.	.	.
CCS(=O)(=O)N[C@H]1C=C[C@H](CC(=O)NCc2ccc(F)cc2)O[C@H]1CO	.	.	0	.	.	.
COc1ccc(NC(=O)CN2CCc3ccccc3C2)c(OC)c1	0	-4	0	-2	0	-28
COc1ccccc1NC(=S)N1CCC(c2nc3cc(C)c(C)cc3[nH]2)CC1	-6	-3	.	-19	-1	3
COc1ccccc1C/C(N)=N/OC(=O)COc1cccc(C)c1	0	-6	.	-2	13*	-14
CCCCN(C(=O)c1cccc(N2C(=O)c3ccccc3C2=O)c1)c1c(N)n(CC(C)C)c(=O)[nH]c1=O	.	-4	0	.	0	.
c1ccc2c(-c3csc(-c4ccncc4)n3)c[nH]c2c1	-2	-6	0	0	27*	-9
CO[C@H]1CN(C)C(=O)c2cc(NC(C)=O)ccc2OC[C@@H](C)N(C(=O)C2CC2)C[C@H]1C	.	.	0	.	.	.
O=C(O)c1ccc(NC(=S)NC(=O)c2ccc3ccccc3c2)cc1	-7	-3	0	10	17*	-26
CCCn1c(CCNc2nc(-c3ccc(Cl)c([N+](=O)[O-])c3)cs2)nc2cc(Cl)c(Cl)cc21	4	-11	0	10	13*	-4
O=C(c1ccc(S(=O)(=O)NCc2ccco2)cc1)N1CCN(Cc2ccccc2)CC1	4	4	44*	8	-2	-19
COc1ccc(OC)c(-c2csc(NC(=O)CSc3ccc(Br)cc3)n2)c1	3	15	0	4	19*	-2
O=C(N/N=C/c1ccccn1)c1cc(-c2cccc3ccccc23)n[nH]1	-5	3	0	1	-14	-2
CCOC(=O)C(=O)/C(=C\N(C)C)c1onc(-c2c(Cl)cccc2Cl)c1C(=O)OC	-4	-3	.	14	11*	-24
O=C(NC(NC(=S)Nc1ccc(Cl)cc1)C(Cl)(Cl)Cl)c1ccco1 (stereo unspecified)	0	4	.	-2	13*	-1
C[C@H](CO)N1C[C@H](C)[C@@H](CN(C)S(=O)(=O)c2ccc(F)cc2)Oc2c(NS(=O)(=O)c3cccs3)cccc2C1=O	.	.	1	.	.	.
O=C(NC(=S)NCc1ccccc1)C1CCCCC1	-6	4	.	-7	18*	-12
Cc1nc(Nc2ccccc2)sc1C(=O)Nc1ccccc1	4	2	0	-11	38*	-10
O=C(O)CCCN1C(=O)/C(=C/c2ccc(-c3nc4ccccc4s3)o2)SC1=S	4	3	.	3	26*	-2
Cc1ccc(NC(=O)CN2C(=O)S/C(=C\c3ccc(-c4cccc(C(=O)O)c4C)o3)C2=O)cc1C	.	.	44*	21	-7	-10
O=C(O)c1ccc(-n2[nH]c3c(c2=O)CCCC3)cc1	-3	-13	43*	5	0	-1
CCCCC(=O)N1CCN(c2nc3ccc(OCC)cc3s2)CC1	1	-5	0	-4	-1	-45
COc1cc([C@@H]2c3cc4c(cc3[C@@H](O)[C@@H](CO)[C@@H]2CO)OCO4)cc(OC)c1O[Si](C)(C)C(C)(C)C	-5	34*	.	.	.	.
CC(=O)Nc1ccc(NC(=O)CSc2ccc(-c3ccco3)nn2)cc1	-1	-2	0	0	-4	-8
SMILES	EBNA-1 inhibitor	ZTA counter	FGF22 binding	NS3 helicase inh	NR3A LBD binder	FID counter
CCNC(=O)COc1ccc(/C=N/NC(=O)c2cccnc2)cc1OC	-6	4	0	5	0	-7
CCC(=O)Nc1ccc2c(c1)C(=O)N(C)C[C@@H](OC)[C@H](C)CN(C(=O)NC(C)C)[C@@H](C)CO2	.	.	0	.	.	.
CNC[C@H]1Oc2ncc(-c3cccc(C(=O)N(C)C)c3)cc2C(=O)N([C@H](C)CO)C[C@H]1C	.	.	0	.	.	.
CCOCCCNC(=S)NCCNc1nc2ccc(C)cc2cc1C#N	16	7	44*	-3	0	3
COC(=O)c1cc(OC)c(OC)cc1NC(=S)Nc1cc(Cl)ccc1OC	-6	-14	0	-9	-3	-6
CC(C)NC(=O)Nc1ccc2c(c1)C(=O)N([C@H](C)CO)C[C@H](C)[C@@H](CN(C)S(=O)(=O)c1ccc(Cl)cc1)OCCCC[C@H](C)O2	.	.	0	.	.	.
C/C=C/c1ccc2c(c1)O[C@H](CN(C)C(=O)COC)[C@H](C)CN([C@H](C)CO)S2(=O)=O	.	.	0	.	.	.
COc1ccc(Nc2nc(Cl)nc(Nc3ccc(OC)cc3)n2)cc1	-11	13	43*	5	17*	-17
COc1ccc(NC2=CC(=O)CC(C)(C)C2)cc1	1	2	0	5	15*	-7
COc1ccc(C(=O)NCC2OCCc3ccccc32)cc1 (stereo unspecified)	-5	-19	.	4	-1	-5
COc1ccc(S(=O)(=O)Nc2ccc3c(c2)C(=O)N([C@H](C)CO)C[C@@H](C)[C@H](CN(C)S(=O)(=O)c2ccc(Cl)cc2)OCCCC[C@H](C)O3)cc1	.	.	23*	.	.	.
Cc1ccccc1-c1ccc(C2[C@@H]3CN(C(=O)Cc4ccncc4)C[C@H]2N3)cc1 (stereo partly specified)	.	.	0	.	.	.
C[C@@H]1CCCCO[C@H](CN(C)C(=O)c2ccccc2)[C@@H](C)CN([C@@H](C)CO)C(=O)c2cc(NC(=O)NC3CCCCC3)ccc2O1	.	.	1	.	.	.
O=C(O)c1ccc(C2SCC(=O)N2Cc2ccco2)cc1 (stereo unspecified)	-2	-2	1.5*	-4	0	2
Cc1noc(C)c1S(=O)(=O)Nc1ccc2c(c1)CC(=O)N([C@H](C)CO)C[C@@H](C)[C@@H](CN(C)Cc1ccc3c(c1)OCO3)O2	.	.	0	.	.	.
COc1ccc(OC)c(-c2cc(C(=O)Nc3ccccc3C(N)=O)c3ccccc3n2)c1	7	-3	0	.	11*	.
C=CCNC(=O)[C@H]1[C@@H]2C(=O)O[C@@H](c3ccccc3)[C@@H](c3ccccc3)N2[C@@H](c2ccc(OCCO)cc2)[C@]12C(=O)Nc1ccccc12	.	.	0	.	.	.
C[C@@H]1CN([C@H](C)CO)C(=O)c2cc(NC(=O)Cn3cnnn3)ccc2O[C@H]1CN(C)C(=O)Nc1cccc2ccccc12	.	.	0	.	.	.
NC(=O)c1ccc(NC(=O)Nc2ccc3c(c2)OCO3)cc1	0	-8	0	-5	13*	-6
Cc1cc(S(=O)(=O)N2CCN(c3c(C)cccc3C)CC2)ccc1F	-6	-12	.	0	0	-6
CC(C)CC[n+]1ccn(-c2nc3ccccc3nc2[N-]S(=O)(=O)c2ccccc2)c1	-8	-4	.	-2	1	-28
CCc1ccc(O)c(-c2cc(C(=O)Nc3cccnc3)[nH]n2)c1	4	3	0	2	20*	-10
C=CCNC(=O)/C(C#N)=C/c1ccc2c(c1)OCCO2	-1	0	43*	-1	-1	1
